{"source": "ChEMBL document CHEMBL1149087", "about": "“Anticancer and antimalarial efficacy and safety of artemisinin-derived trioxane dimers in rodents” (J Med Chem, 2004)", "key": {"Plasmodium falciparum": {"test_system": "Plasmodium falciparum", "assay": "In vitro antimalarial activity for Plasmodium falciparum NF54 infected mice (Mus musculus)", "format": "functional, organism-based", "method_in_brief": "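In vitro antimalarial assay run in quadruplicate, with artemisinin as concurrent control (n = 3). EC50 taken from fitted dose-response curves.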"}, "TRAMP-C1A": {"test_system": "TRAMP-C1A", "assay": "Inhibitory concentration to inhibit growth of C1A prostate cancer cell line by using MTT assay", "format": "functional, cell-based", "details": "Mus musculus", "method_in_brief": "(§1)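 TRAMP mouse prostate cancer clonal lines, seeded at 2.5×10^4 (C1A), 2.0×10^4 (C2D, C2G) or 1.5×10^4 (C2H) cells/mL. Grown in DMEM high glucose with 10% FBS, insulin, pen-strep and 10^-8 M dihydrotestosterone at 37 °C, 5% CO2. After 24 h, switched to phenol-free medium with ethanol-dissolved compound. MTT read-out at 0, 24, 48 and 72 h: 4 h MTT, then SDS/HCl solubilisation overnight.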"}, "C2D cell line": {"test_system": "C2D cell line", "assay": "Inhibitory concentration to inhibit growth of C2D prostate cancer cell line by using MTT assay", "format": "functional, cell-based, Homo sapiens", "details": "Mus musculus", "method_in_brief": "as §1"}, "C2G cell line": {"test_system": "C2G cell line", "assay": "Inhibitory concentration to inhibit growth of C2G prostate cancer cell line by using MTT assay", "format": "functional, cell-based, Homo sapiens", "details": "Mus musculus", "method_in_brief": "as §1"}, "TRAMP-C2H": {"test_system": "TRAMP-C2H", "assay": "Inhibitory concentration to inhibit growth of C2H prostate cancer cell line by using MTT assay", "format": "functional, cell-based", "details": "Mus musculus", "method_in_brief": "as §1"}, "[1]": {"assay": "Therapeutic index expressed as maximum tolerated / ED50 intravenously was determined", "details": "iv; read-out: Therapeutic index", "method_in_brief": "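Therapeutic index calculated as maximum tolerated single ip dose in mice divided by iv ED50 (mg/kg/day × 4).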"}, "Mus musculus [2]": {"test_system": "Mus musculus", "assay": "Compound was tested for number of animals that remain safe when administered intraperitoneally in mice (total no of deaths =125); 0/3", "format": "functional"}, "Mus musculus [3]": {"test_system": "Mus musculus", "assay": "Compound was tested for number of animals that remain safe when administered intraperitoneally in mice (total no of deaths =500); 3/3", "format": "functional"}, "Mus musculus [4]": {"test_system": "Mus musculus", "assay": "Compound was tested for number of animals that remain safe when administered intraperitoneally in mice (total no of deaths =750); 2/3", "format": "functional"}, "Mus musculus [5]": {"organism": "Mus musculus", "assay": "Compound was tested for weight gain in mice; reduced", "format": "functional, organism-based"}, "Mus musculus [6]": {"test_system": "Mus musculus", "assay": "Compound was tested for number of animals that remain safe when administered intraperitoneally in mice (total no of deaths =250); 1/3", "format": "functional"}, "Mus musculus [7]": {"test_system": "Mus musculus", "assay": "Compound was tested for number of animals that remain safe when administered intraperitoneally in mice (total no of deaths =500); 1/3", "format": "functional"}, "Mus musculus [8]": {"test_system": "Mus musculus", "assay": "Compound was tested for number of animals that remain safe when administered intraperitoneally in mice (total no of deaths =750); 3/3", "format": "functional"}, "Mus musculus [9]": {"test_system": "Mus musculus", "assay": "Compound was tested for number of animals that remain safe when administered intraperitoneally in mice (total no of deaths =250); 0/3", "format": "functional"}, "Mus musculus [10]": {"test_system": "Mus musculus", "assay": "Compound was tested for number of animals that remain safe when administered intraperitoneally in mice (dose 500 mg/kg); deaths 3/3"}, "Mus musculus [11]": {"organism": "Mus musculus", "assay": "Compound was tested for weight gain in mice; markedly reduced", "format": "functional, organism-based"}, "Mus musculus [12]": {"test_system": "Mus musculus", "assay": "Compound was tested for number of animals that remain safe when administered intraperitoneally in mice (dose 125 mg/kg); deaths 0/3"}, "Mus musculus [13]": {"test_system": "Mus musculus", "assay": "Compound was tested for number of animals that remain safe when administered intraperitoneally in mice (dose 250 mg/kg); deaths 1/3"}}, "note": "Structures can show the parent of a compound that is named as a salt.", "data": [{"smiles": "C[C@@H]1CC[C@H]2[C@@H](C)C(=O)O[C@@H]3O[C@@]4(C)CC[C@@H]1[C@]32OO4", "note": "[ARTEMISININ]", "values": [{"measurement": "EC50", "setting": "Plasmodium falciparum", "result": 8.8, "unit": "nM"}]}, {"smiles": "C[C@H]1[C@H](OC(=O)CCC(=O)OCC(CO)COC(=O)CCC(=O)O[C@@H]2O[C@@H]3O[C@]4(C)CC[C@H]5[C@H](C)CC[C@@H]([C@H]2C)[C@@]35OO4)O[C@@H]2OC3(C)CC[C@H]4[C@H](C)CC[C@@H]1[C@@]24OO3", "note": "(single isomer, unassigned)", "values": [{"measurement": "IC50", "setting": "TRAMP-C1A", "result": 23.3, "unit": "nM"}, {"measurement": "IC50", "setting": "C2D cell line", "result": 18.5, "unit": "nM"}, {"measurement": "IC50", "setting": "C2G cell line", "result": 15.4, "unit": "nM"}, {"measurement": "IC50", "setting": "TRAMP-C2H", "result": 9.2, "unit": "nM"}]}, {"smiles": "Nc1ccn([C@@H]2O[C@H](CO)[C@@H](O)C2(F)F)c(=O)n1", "note": "[GEMCITABINE HYDROCHLORIDE]", "values": [{"measurement": "IC50", "setting": "TRAMP-C1A", "result": 9, "unit": "nM"}, {"measurement": "IC50", "setting": "C2D cell line", "result": 11.9, "unit": "nM"}, {"measurement": "IC50", "setting": "C2G cell line", "result": 3.7, "unit": "nM"}, {"measurement": "IC50", "setting": "TRAMP-C2H", "result": 4.7, "unit": "nM"}]}, {"smiles": "C[C@H]1[C@H](OC(=O)CCC(=O)OCC(COC(=O)CCC(=O)O[C@@H]2O[C@@H]3O[C@]4(C)CC[C@H]5[C@H](C)CC[C@@H]([C@H]2C)[C@@]35OO4)COC(=O)c2cc[n+]([O-])cc2)O[C@@H]2O[C@]3(C)CC[C@H]4[C@H](C)CC[C@@H]1[C@@]24OO3", "note": "(stereo not given in full)", "values": [{"measurement": "selectivity ratio", "setting": "[1]", "result": 156}, {"measurement": "IC50", "setting": "TRAMP-C1A", "result": 84.6, "unit": "nM"}, {"measurement": "IC50", "setting": "C2D cell line", "result": 62.1, "unit": "nM"}, {"measurement": "IC50", "setting": "C2G cell line", "result": 47.4, "unit": "nM"}, {"measurement": "Therapeutic index", "setting": "Mus musculus [2]", "result": 0, "unit": "mg/kg"}, {"measurement": "Therapeutic index", "setting": "Mus musculus [3]", "result": 3, "unit": "mg/kg"}, {"measurement": "Therapeutic index", "setting": "Mus musculus [4]", "result": 2, "unit": "mg/kg"}, {"measurement": "Activity", "setting": "Mus musculus [5]", "result": "Weight gain reduced"}, {"measurement": "IC50", "setting": "TRAMP-C2H", "result": 36.1, "unit": "nM"}, {"measurement": "Therapeutic index", "setting": "Mus musculus [6]", "result": 1, "unit": "mg/kg"}, {"measurement": "EC50", "setting": "Plasmodium falciparum", "result": 0.53, "unit": "nM"}]}, {"smiles": "C[C@H]1[C@H](OC(=O)CCC(=O)OCC(COC(=O)CCC(=O)O[C@@H]2O[C@@H]3O[C@]4(C)CC[C@H]5[C@H](C)CC[C@@H]([C@H]2C)[C@@]35OO4)C(=O)O)O[C@@H]2O[C@]3(C)CC[C@H]4[C@H](C)CC[C@@H]1[C@@]24OO3", "note": "(stereo not given in full)", "values": [{"measurement": "selectivity ratio", "setting": "[1]", "result": 167}, {"measurement": "IC50", "setting": "TRAMP-C1A", "result": 159, "unit": "nM"}, {"measurement": "IC50", "setting": "C2D cell line", "result": 231, "unit": "nM"}, {"measurement": "Therapeutic index", "setting": "Mus musculus [7]", "result": 1, "unit": "mg/kg"}, {"measurement": "IC50", "setting": "C2G cell line", "result": 134, "unit": "nM"}, {"measurement": "Therapeutic index", "setting": "Mus musculus [2]", "result": 0, "unit": "mg/kg"}, {"measurement": "Therapeutic index", "setting": "Mus musculus [8]", "result": 3, "unit": "mg/kg"}, {"measurement": "Therapeutic index", "setting": "Mus musculus [9]", "result": 0, "unit": "mg/kg"}, {"measurement": "IC50", "setting": "TRAMP-C2H", "result": 116, "unit": "nM"}, {"measurement": "EC50", "setting": "Plasmodium falciparum", "result": 2.4, "unit": "nM"}]}, {"smiles": "COc1cccc2c1C(=O)c1c(O)c3c(c(O)c1C2=O)C[C@@](O)(C(=O)CO)C[C@@H]3O[C@H]1C[C@H](N)[C@H](O)[C@H](C)O1", "note": "[DOXORUBICIN]", "values": [{"measurement": "IC50", "setting": "TRAMP-C1A", "result": 75.9, "unit": "nM"}, {"measurement": "IC50", "setting": "C2D cell line", "result": 46.5, "unit": "nM"}, {"measurement": "IC50", "setting": "C2G cell line", "result": 28.7, "unit": "nM"}, {"measurement": "IC50", "setting": "TRAMP-C2H", "result": 30.3, "unit": "nM"}]}, {"smiles": "C[C@H]1[C@H](OC(=O)CCC(=O)[O-])O[C@@H]2O[C@@]3(C)CC[C@H]4[C@H](C)CC[C@@H]1[C@@]24OO3.[Na+]", "note": "[SODIUM ARESUNATE]", "values": [{"measurement": "Deaths", "setting": "Mus musculus [10]", "result": 3, "unit": "deaths"}, {"measurement": "selectivity ratio", "setting": "[1]", "result": 23}, {"measurement": "Activity", "setting": "Mus musculus [11]", "result": "Weight gain markedly reduced"}, {"measurement": "Deaths", "setting": "Mus musculus [12]", "result": 0, "unit": "deaths"}, {"measurement": "Deaths", "setting": "Mus musculus [13]", "result": 1, "unit": "deaths"}, {"measurement": "EC50", "setting": "Plasmodium falciparum", "result": 1.5, "unit": "nM"}]}]}
